Values joined by “and” are separate entries in the source; they are usually repeats but may differ in a detail not shown here. Equal entries are not always repeated. Some results are limits rather than exact numbers.

The test system of one test is CHO. Nature of the test: Effect of compound on de novo synthesis of sphingomyelin (SM) by metabolic labeling of lipids in CHO cells with radioactive serine at 1 uM. The format is functional, Cricetulus griseus.
Conditions: not given
In a few lines: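 CHO-K1 subconfluent monolayers preincubated in serum-free medium with compound at 1 μM, 0.01% (v/v) DMSO, 4 °C for 15 min. L-[14C]serine (0.75 μCi) then added, 33 °C for 2 h. Lipids extracted, TLC-separated, labeled SM quantified by imaging analyzer and normalized to lysate protein. Reported as % of DMSO-only control; mean ± SD, n = 3.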
For `CCCCCCCCCCCC(=O)N[C@@H](CO)[C@@H](O)[C@@H](O)c1ccccc1`, the “Sphingomyelin synthesis, % of control” value stood at 57%.
As to `CCCCCCCCCCCC(=O)N[C@@H](CO)[C@H](O)[C@H](O)c1ccccc1`, the “Sphingomyelin synthesis, % of control” value is given as 17%.
The same measure, in the same setting: then `CCCCCCCCCCCC(=O)N[C@@H](CO)C[C@@H](OC)c1ccccc1`, with 119%.
Same read-out and setting: then `CCCCCCCCCCCC(=O)N[C@@H](CO)C[C@@H](O)c1ccccc1`, with 8.2% and 4%.
On the same count and under the same terms, then `CCCCCCCCCCCC(=O)N[C@@H](COC)C[C@@H](OC)c1ccccc1`, with 130%.
Consider `CCCCCCCCCCCC(=O)N[C@@H](CO)[C@H](O)[C@@H](O)c1ccccc1`, for which the “Sphingomyelin synthesis, % of control” value is 28%.
For the compound `CCCCCCCCCCCC(=O)N[C@@H](CO)[C@@H](O)[C@H](O)c1ccccc1`, the “Sphingomyelin synthesis, % of control” value worked out at 40%.
Still for that read-out and setting: then `CCCCCCCCCCCC(=O)N[C@@H](COC)C[C@@H](O)c1ccccc1`, with 79%.

For another test, the system named is CHO. Nature of the test: Inhibitory concentration on de novo synthesis of sphingomyelin (SM) by metabolic labeling of lipids in CHO cells with radioactive serine. The format is functional, cell-based. The following applies: Cricetulus griseus. A digest of the protocol: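 Compound tested at 0 to 1 μM in serum-free medium containing 0.01% (v/v) DMSO. Subconfluent CHO-K1 monolayers were preincubated at 4 °C for 15 min, then pulsed with L-[14C]serine (0.75 μCi) at 33 °C for 2 h. Labeled SM was separated by TLC, imaged, and normalized to cell protein. IC50 came from […] of a single assay series.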
Consider `CCCCCCCCCCCCCC(=O)N[C@@H](CO)C[C@@H](O)c1ccccc1`, for which the IC50 – broadly, the concentration that gives 50% inhibition – amounted to 70 nM.
Same read-out and setting: the figure for `CCCCCCCCCCCCCCCCC(=O)N[C@@H](CO)C[C@@H](O)c1ccccc1` is over 1000 nM; for `CCCCCCCCCCCC(=O)N[C@@H](CO)C[C@@H](O)c1ccccc1` it is 70 nM; for `CCCCCCCCCCCCC(=O)N[C@@H](CO)C[C@@H](O)c1ccccc1` it is 50 nM.
As for `CCCCCCCCCC(=O)N[C@@H](CO)C[C@@H](O)c1ccccc1`, the IC50 is 300 nM.
Turning to `CCCCCCCCCCCCCCCC(=O)N[C@@H](CO)C[C@@H](O)c1ccccc1`, the half-maximal inhibitory concentration (IC50) is over 1000 nM.
Still for that read-out and setting: then `CCCCCCCCCCC(=O)N[C@@H](CO)C[C@@H](O)c1ccccc1`, with 110 nM; and `CCCCCCCCCCCCCCC(=O)N[C@@H](CO)C[C@@H](O)c1ccccc1`, with 90 nM.
`CCCCCCCCCCCCCCCCCC(=O)N[C@@H](CO)C[C@@H](O)c1ccccc1`: the IC50 is over 1000 nM.

The record behind these values is ChEMBL document CHEMBL1145053, “Stereoselective synthesis and structure-activity relationship of novel ceramide trafficking inhibitors. (1R,3R)-N-(3-hydroxy-1-hydroxymethyl-3-phenylpropyl)dodecanamide and its analogues” (J Med Chem, 2003).
